According to ChEMBL document CHEMBL3526089, “Selective mechanism-based inactivation of CYP3A4 by CYP3cide (PF-04981517) and its utility as an in vitro tool for delineating the relative roles of CYP3A4 versus CYP3A5 in the metabolism of drugs” (Drug Metab Dispos, 2012):
pIC50, pKi: −log10 of the molar value.

Legend:
Type in all cases: ADME
CYP3A [1] = target: T1, CYP3A (Homo sapiens, UniProt P08684+P20815+P24462+Q9HB55); assay: Reversible inhibition of human CYP3A midazolam 1'-hydroxylase activity; conditions: probe midazolam (1'-hydroxylation)
Method in brief: (§1)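 Reversible IC50 with pooled HLM or recombinant CYP3A7 (with POR and b5), protein 0.010–0.10 mg/ml depending on isoform. Probe substrate at its experimentally derived KM. Metabolite formation measured by LC/MS/MS. IC50 determinations run in duplicate.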

CYP2C9 = CYP2C9 (Homo sapiens, UniProt P11712); assay: Time dependent inhibition of human CYP2C9 diclofenac 4'-hydroxylase activity assessed as decrease in enzyme activity at 100 uM preincubated for 30 mins by IC25-shift assay; conditions: probe diclofenac (4'-hydroxylation)
CYP2C9, sequence (P11712 whole entry): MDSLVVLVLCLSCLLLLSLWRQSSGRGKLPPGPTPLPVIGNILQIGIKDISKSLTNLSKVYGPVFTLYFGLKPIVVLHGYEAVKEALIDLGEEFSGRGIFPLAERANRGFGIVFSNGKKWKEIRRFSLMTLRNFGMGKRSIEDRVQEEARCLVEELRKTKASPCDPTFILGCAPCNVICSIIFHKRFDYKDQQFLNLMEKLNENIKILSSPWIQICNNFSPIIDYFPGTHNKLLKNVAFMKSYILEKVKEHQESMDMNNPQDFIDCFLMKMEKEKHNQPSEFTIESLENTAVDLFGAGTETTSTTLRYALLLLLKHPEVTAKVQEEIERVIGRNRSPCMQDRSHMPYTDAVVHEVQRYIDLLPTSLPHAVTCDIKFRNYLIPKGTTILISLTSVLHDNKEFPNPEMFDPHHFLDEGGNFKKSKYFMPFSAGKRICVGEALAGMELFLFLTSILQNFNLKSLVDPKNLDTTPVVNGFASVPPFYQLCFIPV
Method in brief: (§2)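 IC25-shift assay. Pooled HLMs or recombinant CYP3A4/3A5/3A7 were preincubated 30 min at 37°C with CYP3cide, with or without NADPH (1.3 mM) (N=2). Mixture diluted 10-fold into probe substrate (~KM) at 37°C. Metabolites analysed by LC/MS/MS. Readout: % decrease in activity vs control.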

[2] = Inhibition of CYP3A5*3/*3 in 5 mg/ml of human liver microsomes assessed as midazolam 1'-hydroxylase activity at <2.5 uM after 10 mins
Cytochrome P450 2C8 = Cytochrome P450 2C8 (Homo sapiens, UniProt P10632); assay: Reversible inhibition of human CYP2C8 paclitaxel 6alpha-hydroxylase activity; method in brief: as §1
Cytochrome P450 2C8, sequence (P10632 whole entry): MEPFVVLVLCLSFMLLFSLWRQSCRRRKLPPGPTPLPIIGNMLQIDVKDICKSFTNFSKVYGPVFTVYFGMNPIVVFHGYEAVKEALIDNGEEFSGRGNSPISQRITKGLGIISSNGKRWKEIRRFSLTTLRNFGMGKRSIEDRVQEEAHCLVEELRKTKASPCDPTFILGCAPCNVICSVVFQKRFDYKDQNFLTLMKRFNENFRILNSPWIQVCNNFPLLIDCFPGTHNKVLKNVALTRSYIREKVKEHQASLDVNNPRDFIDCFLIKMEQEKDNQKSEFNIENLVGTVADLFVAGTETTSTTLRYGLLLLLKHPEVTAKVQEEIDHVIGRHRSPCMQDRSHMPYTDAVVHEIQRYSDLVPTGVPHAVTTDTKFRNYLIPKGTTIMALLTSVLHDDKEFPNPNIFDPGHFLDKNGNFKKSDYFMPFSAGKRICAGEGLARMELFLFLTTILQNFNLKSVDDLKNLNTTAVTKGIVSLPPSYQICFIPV

CYP3A [3] = target: T1, CYP3A; assay: Reversible inhibition of human CYP3A testosterone 6beta-hydroxylase activity; conditions: probe testosterone (6beta-hydroxylation); method in brief: as §1
Cytochrome P450 3A5 [4] = target: T2, Cytochrome P450 3A5 (Homo sapiens, UniProt P20815); assay: (§3) Drug metabolism assessed as human recombinant CYP3A5 in presence of human P450 oxidoreductase and b5-mediated 1-((3S)-1-(1-methyl-3-(1-methyl-5-p-tolyl-1H-pyrazol-4-yl)-1H-pyrazolo[3,4-d]pyrimidin-4-yl)pyrrolidin-3-yl)-2,3,4,5-tetrahydropyridinium formation at 10 uM by HPLC-MS analysis in presence of NADPH; conditions: recombinant enzyme
T2 sequence (P20815 whole entry): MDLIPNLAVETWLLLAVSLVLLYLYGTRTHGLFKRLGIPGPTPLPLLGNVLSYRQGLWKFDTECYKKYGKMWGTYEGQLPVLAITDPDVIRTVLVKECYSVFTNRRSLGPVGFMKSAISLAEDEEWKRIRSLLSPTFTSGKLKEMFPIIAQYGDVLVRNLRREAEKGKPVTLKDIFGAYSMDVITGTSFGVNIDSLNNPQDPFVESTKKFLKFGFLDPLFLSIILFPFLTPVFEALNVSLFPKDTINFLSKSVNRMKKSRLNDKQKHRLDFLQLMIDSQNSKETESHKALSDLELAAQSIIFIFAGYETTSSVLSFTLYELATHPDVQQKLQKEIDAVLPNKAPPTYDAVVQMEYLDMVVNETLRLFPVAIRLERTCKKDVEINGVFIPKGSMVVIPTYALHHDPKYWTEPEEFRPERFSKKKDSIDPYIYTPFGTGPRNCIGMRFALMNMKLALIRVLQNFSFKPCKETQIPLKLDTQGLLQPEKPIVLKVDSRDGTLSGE
Method in brief: (§4)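 Recombinant CYP3A4 or CYP3A5 (50 pmol/ml final) added, without preincubation, to 10 µM CYP3cide with NADPH (final 1 mM) in 100 mM phosphate pH 7.4. Trapping incubations also held 200 µM KCN or 5 mM GSH (final). Incubated 1 h at 37°C, quenched with acetonitrile, dried, reconstituted. Metabolites analysed by LC/Orbitrap ESI-MS.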

Cytochrome P450 3A4 [5] = target: T3, Cytochrome P450 3A4 (Homo sapiens, UniProt P08684); assay: Drug metabolism assessed as human recombinant CYP3A4 in presence of human P450 oxidoreductase and b5-mediated (4-(1-methyl-4-((S)-3-(piperidin-1-yl)pyrrolidin-1-yl)-1H-pyrazolo[3,4-d]pyrimidin-3-yl)-5-p-tolyl-1H-pyrazol-1-yl)methanol formation at 10 uM by HPLC-MS analysis in presence of NADPH; conditions: recombinant enzyme; method in brief: as §4
T3 sequence (P08684 whole entry): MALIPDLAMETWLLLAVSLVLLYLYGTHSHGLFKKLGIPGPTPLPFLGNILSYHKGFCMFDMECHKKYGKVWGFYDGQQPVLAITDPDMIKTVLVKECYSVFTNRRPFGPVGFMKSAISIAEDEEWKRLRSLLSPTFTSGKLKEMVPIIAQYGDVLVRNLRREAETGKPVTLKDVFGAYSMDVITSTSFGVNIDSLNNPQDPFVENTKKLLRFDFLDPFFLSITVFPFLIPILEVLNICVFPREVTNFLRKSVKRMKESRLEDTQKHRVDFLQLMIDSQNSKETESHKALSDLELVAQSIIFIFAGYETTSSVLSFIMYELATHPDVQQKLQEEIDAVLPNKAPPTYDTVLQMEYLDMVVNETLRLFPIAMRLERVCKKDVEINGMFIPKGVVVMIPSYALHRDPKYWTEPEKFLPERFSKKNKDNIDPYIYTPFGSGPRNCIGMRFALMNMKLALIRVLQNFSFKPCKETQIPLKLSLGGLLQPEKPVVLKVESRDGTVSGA

CYP3A5 = CYP3A5 (Homo sapiens, UniProt P20815); assay: Time dependent inhibition of midazolam 1'-hydroxylase activity of human recombinant CYP3A5 harboring human P450 oxidoreductase and b5 assessed as decrease in enzyme activity at 2 uM preincubated for 30 mins by IC25-shift assay; conditions: recombinant CYP3A5 with human P450 oxidoreductase and b5, probe midazolam (1'-hydroxylation); method in brief: as §2
CYP3A5, sequence (P20815 whole entry): as the sequence (P20815 whole entry) above

Cytochrome P450 3A4 [6] = target: T3, Cytochrome P450 3A4; assay: Inhibition of midazolam 1'-hydroxylase activity of human recombinant CYP3A4 harboring human P450 oxidoreductase and b5 assessed as decrease in enzyme activity preincubated for 30 mins by LC-MS/MS analysis
Method in brief: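 Recombinant CYP3A4 with POR and cytochrome b5 was preincubated with inhibitor at 0.050 µM, with or without NADPH (1.3 mM), for 30 min at 37°C (N=2). The mixture was then diluted 10-fold into the probe substrate (about KM) at 37°C and analysed for metabolite. Results are percent decrease in activity versus control.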

CYP1A2 = CYP1A2 (Homo sapiens, UniProt P05177); assay: Time dependent inhibition of human CYP1A2 phenacetin O-deethylase activity assessed as decrease in enzyme activity at 100 uM preincubated for 30 mins by IC25-shift assay; conditions: probe phenacetin (O-deethylation); method in brief: as §2
CYP1A2, sequence (P05177 whole entry): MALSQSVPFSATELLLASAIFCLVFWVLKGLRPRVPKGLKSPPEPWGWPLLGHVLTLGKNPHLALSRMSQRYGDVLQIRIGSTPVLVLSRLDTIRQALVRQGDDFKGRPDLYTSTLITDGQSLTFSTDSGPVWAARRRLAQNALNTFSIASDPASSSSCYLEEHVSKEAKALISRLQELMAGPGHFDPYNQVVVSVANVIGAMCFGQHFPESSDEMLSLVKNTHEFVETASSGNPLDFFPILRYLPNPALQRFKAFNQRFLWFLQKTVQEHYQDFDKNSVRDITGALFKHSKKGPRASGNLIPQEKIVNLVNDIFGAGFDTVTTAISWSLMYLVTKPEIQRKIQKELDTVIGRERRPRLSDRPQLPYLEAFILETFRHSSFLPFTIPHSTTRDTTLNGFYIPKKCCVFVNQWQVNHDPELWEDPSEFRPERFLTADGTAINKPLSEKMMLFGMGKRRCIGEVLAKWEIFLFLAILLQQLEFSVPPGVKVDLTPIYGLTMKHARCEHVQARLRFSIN

CYP3A [7] = target: T1, CYP3A; assay: Time dependent inhibition of human CYP3A testosterone 6beta-hydroxylase activity assessed as decrease in enzyme activity at 5 uM preincubated for 30 mins by IC25-shift assay; conditions: probe testosterone (6beta-hydroxylation); method in brief: as §2
Cytochrome P450 1A2 = Cytochrome P450 1A2 (Homo sapiens, UniProt P05177); assay: Reversible inhibition of human CYP1A2 phenacetin O-deethylase activity; method in brief: as §1
Cytochrome P450 1A2, sequence (P05177 whole entry): as above

Cytochrome P450 3A4 [8] = target: T3, Cytochrome P450 3A4; assay: Reversible inhibition of testosterone 6beta-hydroxylase activity of human recombinant CYP3A4 in presence of human P450 oxidoreductase and b5
Method in brief: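 IC50 was measured with baculovirus-expressed CYP3A4 plus POR and cytochrome b5 (P450:reductase:b5 1:5:7), with substrate at its experimentally derived KM, in duplicate. Enzyme was 0.010 mg/ml for midazolam 1'-hydroxylation and 0.020 mg/ml for testosterone 6β-hydroxylation.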

Cytochrome P450 3A4 [9] = target: T3, Cytochrome P450 3A4; assay: as §3, with “CYP3A4” for “CYP3A5”; conditions: recombinant enzyme; method in brief: as §4
CYP2D6 = CYP2D6 (Homo sapiens, UniProt P10635); assay: Time dependent inhibition of human CYP2D6 dextromethorphan O-demethylase activity assessed as decrease in enzyme activity at 100 uM preincubated for 30 mins by IC25-shift assay; conditions: probe dextromethorphan (O-demethylation); method in brief: as §2
CYP2D6, sequence (P10635 whole entry): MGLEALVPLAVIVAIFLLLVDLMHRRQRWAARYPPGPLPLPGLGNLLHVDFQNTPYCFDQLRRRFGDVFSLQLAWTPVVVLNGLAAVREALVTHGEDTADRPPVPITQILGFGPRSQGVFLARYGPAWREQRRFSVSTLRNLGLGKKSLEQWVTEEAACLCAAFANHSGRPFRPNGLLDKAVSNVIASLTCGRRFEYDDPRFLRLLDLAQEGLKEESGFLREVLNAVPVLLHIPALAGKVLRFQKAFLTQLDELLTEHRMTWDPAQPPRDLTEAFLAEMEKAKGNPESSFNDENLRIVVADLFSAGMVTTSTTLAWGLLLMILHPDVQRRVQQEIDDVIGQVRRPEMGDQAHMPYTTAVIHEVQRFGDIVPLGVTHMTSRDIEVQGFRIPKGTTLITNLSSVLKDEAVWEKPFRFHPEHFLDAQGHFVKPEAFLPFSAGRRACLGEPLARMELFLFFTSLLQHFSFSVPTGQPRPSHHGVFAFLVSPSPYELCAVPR

CYP3A [10] = target: T1, CYP3A; assay: Reversible inhibition of human CYP3A felodipine oxidase activity; conditions: probe felodipine (oxidation); method in brief: as §1
Cytochrome P450 2C9 = Cytochrome P450 2C9 (Homo sapiens, UniProt P11712); assay: Reversible inhibition of human CYP2C9 diclofenac 4'-hydroxylase activity; method in brief: as §1
Cytochrome P450 2C9, sequence (P11712 whole entry): as the sequence (P11712 whole entry) above

Cytochrome P450 2B6 = Cytochrome P450 2B6 (Homo sapiens, UniProt P20813); assay: Reversible inhibition of human CYP2B6 bupropion hydroxylase activity; method in brief: as §1
Cytochrome P450 2B6, sequence (P20813 whole entry): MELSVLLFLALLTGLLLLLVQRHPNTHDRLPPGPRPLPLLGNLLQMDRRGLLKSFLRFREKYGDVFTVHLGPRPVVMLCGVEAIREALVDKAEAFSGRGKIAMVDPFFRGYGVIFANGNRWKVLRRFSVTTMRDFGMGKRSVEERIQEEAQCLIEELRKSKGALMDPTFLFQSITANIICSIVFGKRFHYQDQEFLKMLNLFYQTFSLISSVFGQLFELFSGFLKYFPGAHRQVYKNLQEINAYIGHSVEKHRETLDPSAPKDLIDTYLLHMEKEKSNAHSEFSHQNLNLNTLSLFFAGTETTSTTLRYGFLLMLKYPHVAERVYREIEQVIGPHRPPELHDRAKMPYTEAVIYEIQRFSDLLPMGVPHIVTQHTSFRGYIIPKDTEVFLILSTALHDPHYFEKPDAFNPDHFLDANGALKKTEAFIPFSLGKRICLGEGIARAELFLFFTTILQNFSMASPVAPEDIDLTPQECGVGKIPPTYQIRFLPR

Cytochrome P450 3A5 [11] = target: T2, Cytochrome P450 3A5; assay: Reversible inhibition of testosterone 6beta-hydroxylase activity of human recombinant CYP3A5 in presence of human P450 oxidoreductase and b5
Method in brief: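 Recombinant CYP3A5 expressed in baculovirus, with P450 oxidoreductase and cytochrome b5 (P450:POR:b5 1:13:7). Enzyme at 0.010 mg/ml for midazolam 1'-hydroxylase and 0.020 mg/ml for testosterone 6β-hydroxylase. Each substrate at its experimentally derived KM. IC50 determined in duplicate.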

CYP3A4 = CYP3A4 (Homo sapiens, UniProt P08684); assay: Time dependent inhibition of testosterone 6beta-hydroxylase activity of human recombinant CYP3A4 in presence of human P450 oxidoreductase and b5 assessed as decrease in enzyme activity at 0.050 uM preincubated for 30 mins by IC25-shift assay; conditions: recombinant CYP3A4 with human P450 oxidoreductase and b5, probe testosterone (6beta-hydroxylation); method in brief: as §2
CYP3A4, sequence (P08684 whole entry): as the sequence (P08684 whole entry) above

Cytochrome P450 3A5 [12] = target: T2, Cytochrome P450 3A5; assay: Inhibition of testosterone 6beta-hydroxylase activity of human recombinant CYP3A5 in presence of human P450 oxidoreductase and b5 assessed as decrease in enzyme activity preincubated for 30 mins by LC-MS/MS analysis
Method in brief: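 rCYP3A5 with POR and b5 (0.010 mg/ml for midazolam, 0.020 mg/ml for testosterone) preincubated 30 min at 37°C with 2 µM inhibitor, ±NADPH (1.3 mM), N=2. Mixture then diluted 10-fold into probe substrate at ~KM at 37°C. Activity expressed as percent of control remaining, reported as decrease in activity.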

Question: Which results are given for `Cc1ccc(-c2c(-c3nn(C)c4ncnc(N5CC[C@H](N6CCCCC6)C5)c34)cnn2C)cc1`?
Answer: pIC50 (CYP3A [1]): 6.48; inhibition at 30 min, 100 µM (CYP2C9): 5.4%; inhibition (INH) [2]: Not Active; pIC50 (Cytochrome P450 2C8): 4.11; pIC50 (CYP3A [3]): 5.85; Drug metabolism (Cytochrome P450 3A5 [4]): metabolite_detected; Drug metabolism (Cytochrome P450 3A4 [5]): metabolite_detected; inhibition at 30 min, 2 µM (CYP3A5): 61%; pKi (Cytochrome P450 3A4 [6]): 6.92; inhibition at 30 min, 100 µM (CYP1A2): 17%; inhibition at 30 min, 5 µM (CYP3A [7]): 53%; pIC50 (Cytochrome P450 1A2): 4.37; pIC50 (Cytochrome P450 3A4 [8]): 6.16; Drug metabolism (Cytochrome P450 3A4 [9]): metabolite_detected; inhibition at 30 min, 100 µM (CYP2D6): 6%; pIC50 (CYP3A [10]): 6.80; pIC50 (Cytochrome P450 2C9): < 4.00; pIC50 (Cytochrome P450 2B6): 4.06; pIC50 (Cytochrome P450 3A5 [11]): 4.15; inhibition at 30 min, 0.05 µM (CYP3A4): 74%; pKi (Cytochrome P450 3A5 [12]): 5.92
